Compound activity deposited in PubChem by several laboratories.
ABCB6 inh MLPCN: human ABCB6 transporter inhibition | K562-ABCB6 porphyrin accumulation, flow cytometry, 1 h; stronger effect = lower value | hit rate 0.19% among 360,000 | fluorescence ratio to DMSO, % at 10 µM | Q9NP58;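 active = fluorescence ratio to DMSO below 75%, the collection mean minus 3 SD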;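 also: signal is porphyrin accumulated inside mitochondria; 100% equals median channel fluorescence of DMSO control wells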
AHR activator: activators of human aryl hydrocarbon receptor | P35869 | AHR-responsive luciferase reporter cells, luminescence | activation, % at 5 µM | hit rate 2.5% among 320,000; in the data active = activation above about 47%;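 also: 0% = vehicle wells and 100% = reference agonist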
SR-BI DiI-HDL act: enhances SR-BI lipid uptake from DiI-HDL. hit rate 0.096% among 320,000. activation, % at 12.5 µM. CHO ldlA[mSR-BI] cells, DiI-HDL uptake fluorescence, 3 h; 100 = double the neutral-control signal;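 active = mean replicate activation of at least 60% and every replicate at or above 60%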;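 also: 0% = median plate neutral-control signal and 100% = twice that signal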
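Material: SR-BI-overexpressing, LDLR-lacking CHO cells; schedule: compound exposure 3 h, 37 °C; reagent: DiI-labelled HDL at 10 µg/mL final; technique: bottom-read fluorescence, 550/595 nm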
GAA850 FXN act: frataxin GAA850 promoter activation. HEK293 lucGAA850 FXN promoter luciferase reporter, 24 h; percent of 10 µM SAHA response. activation, % at 6 µM. hit rate 0.56% among 360,000;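 active = activation above the average of all compounds screened plus 3 SD, cutoff fixed separately per campaign, cut at about 7.5% in these data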;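 also: 0% = DMSO wells and 100% = 10 µM SAHA wells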
HIF activator: HIF pathway transcriptional activation; activation, % at 7.5 µM (by protocol); U2OS HRE-luciferase reporter, luminescence; normalized: DMSO 0%, desferrioxamine 100%; AID 1910; hit rate 0.32% among 300,000;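 active = mean activation of at least 10% of the iron chelator positive control signal, with at least half of replicates also reaching 10%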
SR-BI DiI inh: mouse SR-BI HDL lipid transfer inhibition | ldlA[mSR-BI] CHO cells, DiI-HDL uptake fluorescence, 3 h | inhibition, % at 12.5 µM | hit rate 0.96% among 320,000 | AID 488896;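 active = mean replicate inhibition of at least 70% and a set share of replicates each scoring 70 or more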;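 also: 0% = median of neutral control wells and 100% = median of positive control wells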
An asterisk follows results filed as active; · = not tested or not shown. A selection: hits, their analogues and other compounds. The true share with any hit is near 3.9%.

SMILES | ABCB6 inh MLPCN | AHR activator | SR-BI DiI-HDL act | GAA850 FXN act | HIF activator | SR-BI DiI inh
COc1ccccc1N=Cc1c(O)n(C)c(=O)n(C)c1=O | 87.0 | 73.3* | 11.7 | 1.4 | 0.1 | -11.7
O=C(N/N=C/c1c(O)n(-c2ccccc2)c(=S)[nH]c1=O)c1ccccc1 | 96.0 | 9.3 | -61.1 | 5.0 | 1.0 | 61.0
CN1c2ccc([N+](=O)[O-])cc2CC2(C(=O)NC(=O)N(c3ccc(Br)cc3)C2=O)C1c1ccccc1 (stereo not given) | 87.0 | 75.7* | -1.1 | -2.7 | -0.3 | 1.1
O=c1c2ccccc2nc(-c2ccccc2)n1-c1ccccc1 | 100.0 | 0.0 | 6.7 | -0.3 | -0.8 | -6.7
CCOP(=O)(OCC)C(NC(=O)c1cccc(C)c1)C(Cl)(Cl)Cl (stereo not given) | 99.0 | -1.5 | -11.9 | 1.3 | 0.9 | 11.8
O=c1c2ccccc2nc(/C=C/c2ccccc2O)n1-c1ccccc1O | 123.0 | 47.1* | -31.2 | 0.2 | -2.1 | 31.2
COC(=O)C1=C(c2ccc(OCc3ccccc3)cc2)C[C@@H]2CC[C@H]1N2C(=O)NCc1ccccc1 | 96.0 | -1.8 | -27.6 | -9.1 | · | 27.6
Clc1ccccc1Nc1ncnc(-n2cccc2)n1 | 103.0 | 101.4* | 30.5 | 5.3 | 4.0 | -30.5
Cc1ccccc1-n1c(O)c(/C=N/NC(=O)c2ccccc2O)c(=O)[nH]c1=S | 99.0 | 11.8 | -109.1 | 0.2 | 0.6 | 109.1*
COC(=O)C1=C(c2cccc(OCc3ccccc3)c2)C[C@@H]2CC[C@H]1N2C(=O)NCCc1ccc(F)cc1 | 92.0 | -0.3 | -69.0 | -3.0 | · | 69.0
Cc1cccc(C(=O)NC(Oc2ccccc2)C(Cl)(Cl)Cl)c1 (stereo not given) | 94.0 | 50.2* | -34.0 | 0.4 | -0.2 | 34.0
CCOc1ccccc1-n1c(O)c(C=NCCCN(CC)CC)c(=O)[nH]c1=O | 93.0 | 0.8 | 1.7 | 0.5 | -1.1 | -1.7
CCCCCCC(=O)c1c(O)n(-c2ccccc2OC)c(=O)[nH]c1=O | 88.0 | -3.1 | 24.4 | -0.8 | -0.4 | -24.4
Cc1ncc(CN2CCCC(C(=O)c3cccc(OC(C)C)c3)C2)s1 (stereo not given) | 105.0 | 5.1 | -23.9 | -2.0 | -0.2 | 23.9
CC(=O)c1ccc2c(c1)C1C(Cl)C(Sc3ccccc3[N+](=O)[O-])CC1C(c1ccccc1)N2 (stereo not given) | 112.0 | 5.5 | -35.4 | -0.4 | -0.3 | 35.4
CCc1ccc(N2C(=O)NC(=O)C(Cc3ccc(OC)cc3OC)C2=O)cc1 (stereo not given) | 93.0 | 1.3 | -83.6 | 0.6 | -0.1 | 83.6*
COc1ccc(Cl)cc1N=Cc1c(O)n(C)c(=O)n(C)c1=O | 97.0 | 7.3 | -28.9 | 0.8 | -2.8 | 28.9
O=C(N/N=C/c1c(O)n(C2CC2)c(=S)[nH]c1=O)c1ccccc1O | 101.0 | 13.2 | -92.3 | 4.1 | 0.1 | 92.3*
O=C(N/N=C/c1c(O)n(Cc2ccc(F)cc2)c(=O)[nH]c1=O)c1ccccc1 | 96.0 | 1.1 | -74.8 | 3.4 | 0.5 | 74.8*
CC1Oc2cc3c(-c4c(O)cc(O)c5c(O)c6c(cc45)OC(C)C(C)C6=O)c(O)cc(O)c3c(O)c2C(=O)C1C (stereo not given) | 139.0 | -1.5 | -80.3 | -5.8 | 0.0 | 80.3*
O=c1[nH]c(=S)n(-c2ccccc2)c(O)c1/C=N/N1CCOCC1 | 94.0 | -1.4 | 20.9 | -0.4 | -0.2 | -20.9
CCN1CC=C(c2c[nH]c3ccccc23)CC1 | 101.0 | 13.0 | 22.7 | 2.0 | 1.5 | -22.7
CC(=O)c1ccc2c(c1)C1C(Cl)C(Sc3ccccc3[N+](=O)[O-])CC1C(c1ccccc1[N+](=O)[O-])N2 (stereo not given) | 103.0 | 7.3 | -73.1 | -4.0 | -0.6 | 73.1*
O=[N+]([O-])c1ccc(N2CCNCC2)c(Cl)c1 | 84.0 | -1.0 | -78.2 | 0.5 | -0.8 | 78.2*
CC/C(=N\N1CCCCCC1)c1c(O)n(-c2ccc(C)cc2)c(=O)[nH]c1=O | 97.0 | -3.2 | -0.3 | 3.8 | 12.4* | 0.3
O=c1c2ccccc2nc(-c2ccccc2)n1-c1ccccc1O | 107.0 | 63.5* | 3.8 | -0.2 | -7.7 | -3.8
O=c1c2ccccc2nc(-c2ccccc2)n1-n1cccc1 | 101.0 | 74.2* | 12.3 | -0.2 | -0.4 | -12.3
